From ChEMBL document CHEMBL2413032, “Synthesis and evaluation of 1-[2-(4-[(11)C]methoxyphenyl)phenyl]piperazine for imaging of the serotonin 5-HT7 receptor in the rat brain” (Bioorg Med Chem, 2013) come the findings set out here.

Series [1] can be described thus: Drug metabolism in Sprague-Dawley rat plasma assessed as intact form at 0.07 to 0.11 nmol, iv after 60 mins by HPLC analysis. In kind it is ADME, organism-based. To be noted: read-out: Stability. In short, it runs like this: (§1)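 At 15 and 60 min after intravenous tracer, rat plasma and brain were taken. Brain was homogenized in ice-cold MeCN/H2O (1:1) and centrifuged 15,000 rpm, 2 min, 4 °C. Supernatants were run on radio-HPLC (C18, 4.6 × 250 mm; MeCN/H2O/TFA 4/6/0.05; 1.0 mL/min). Intact fraction = decay-corrected tracer peak area / total peak area × 100.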

Series [2] is described as follows: n-Octanol-sodium phosphate buffer partition coefficient, log D of the compound at pH 7.4 by shake flask method. In kind it is physicochemical. The method, boiled down:
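Shake flask: [11C]tracer (about 150,000 cpm) was mixed with n-octanol (3.0 g) and 0.1 M sodium phosphate-buffered saline, pH 7.40 (3.0 g). The mix was vortexed 3 min at room temperature and centrifuged 3500 rpm for 5 min; n = 3.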

Series [3] relates to Rattus norvegicus. The series is described as follows: Biodistribution in Sprague-Dawley rat frontal cortex assessed as increase in uptake at 0.07 to 0.11 nmol, iv pre-treated with 3 mg/kg of SB269970 measured up to 90 mins by HPLC analysis relative to control. It is filed as ADME, organism-based. As to conditions: in vivo. More on the design: dose 3 mg/kg, route intravenous. In short, it runs like this:
(§2)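 PET blocking study in male Sprague–Dawley rats under isoflurane. SB269970 3 mg/kg, in saline with 10% ethanol and 5% polysorbate 80, was given 1 min before intravenous tracer. A 90-min 3D list-mode scan (350–750 keV) followed. Regional decay-corrected SUV time-activity curves were compared with baseline animals; n = 3 per group.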

The test system of series [4] is Hippocampus. Put plainly: Biodistribution in Sprague-Dawley rat hippocampus assessed as increase in uptake at 0.07 to 0.11 nmol, iv pre-treated with 3 mg/kg of SB269970 measured up to 90 mins by HPLC analysis relative to control. In kind it is ADME, organism-based. Also on record: dose 3 mg/kg, route intravenous. To be noted: in vivo. The method, boiled down: as §2

A short description of series [5]: Drug metabolism in Sprague-Dawley rat plasma assessed as intact form at 0.07 to 0.11 nmol, iv after 15 mins by HPLC analysis. It is filed as ADME, organism-based. To be noted: read-out: Stability. The method, boiled down: as §1
A short description of series [6]: Drug metabolism in Sprague-Dawley rat brain assessed as intact form at 0.07 to 0.11 nmol, iv after 60 mins by HPLC analysis. It is filed as ADME, organism-based. As to conditions: read-out: Stability. In short, it runs like this: as §1
Series [7] can be described thus: Drug metabolism in Sprague-Dawley rat brain assessed as intact form at 0.07 to 0.11 nmol, iv after 15 mins by HPLC analysis. In kind it is ADME, organism-based. To be noted: read-out: Stability. The method, boiled down: as §1
The test system of series [8] is Thalamus. The series is described as follows: Biodistribution in Sprague-Dawley rat thalamus assessed as increase in uptake at 0.07 to 0.11 nmol, iv pre-treated with 3 mg/kg of SB269970 measured up to 90 mins by HPLC analysis relative to control. It is filed as ADME, organism-based. More on the design: dose 3 mg/kg, route intravenous. As to conditions: in vivo. The method, boiled down:
as §2

Series [9] relates to Brain. Put plainly: Biodistribution in Sprague-Dawley rat brain at 0.07 to 0.11 nmol, iv after 3 to 5 mins by HPLC analysis. It is filed as ADME, organism-based. To be noted: in vivo. In short, it runs like this: (§3)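 Small-animal PET in male Sprague–Dawley rats (220–240 g, 7 weeks) under isoflurane (5% induction, 1–2% maintenance). A 90-min 3D list-mode emission scan (350–750 keV) started immediately after intravenous tracer injection, framed 4 × 1, 8 × 2, 14 × 5 min. Regional uptake was decay-corrected to injection time and expressed as SUV normalized to injected radioactivity and body weight; n = 3.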

Series [10] has as its system Brain. The series is described as follows: Biodistribution in Sprague-Dawley rat brain at 0.07 to 0.11 nmol, iv after 90 mins by HPLC analysis. To be noted: in vivo, 1.5 h. It is filed as ADME, organism-based. The method, boiled down: as §3
Series [11] deals with Cerebellum. The series is described as follows: Biodistribution in Sprague-Dawley rat cerebellum assessed as increase in uptake at 0.07 to 0.11 nmol, iv pre-treated with 3 mg/kg of SB269970 measured up to 90 mins by HPLC analysis relative to control. In kind it is ADME, organism-based. Also on record: dose 3 mg/kg, route intravenous. As to conditions: in vivo. In short, it runs like this:
as §2

Series [12] concerns the target 5-hydroxytryptamine receptor 7 (Rattus norvegicus) (UniProt P32305). The series is described as follows: Binding affinity to 5-HT7 in Sprague-Dawley rat pons/medulla at 1 nM after 30 mins by autoradiography. To be noted: tested as the 11C-labelled form. In short, it runs like this:
(§4)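 Frozen sagittal male Sprague–Dawley rat brain sections were preincubated 3 × 5 min in 50 mM Tris–HCl, pH 7.4, at room temperature. They were then incubated 30 min at room temperature in fresh buffer with 1 nM [11C]tracer, alone or with unlabeled ligand or SB269970 added to define specific binding. Sections were washed 3 × 5 min in cold buffer, dipped in cold water and air-dried. Imaging-plate photo-stimulated luminescence was read in regions of interest; n = 4.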

The target of series [13] is T1, 5-hydroxytryptamine receptor 1A (Rattus norvegicus) (UniProt P19327).
T1 sequence (whole entry): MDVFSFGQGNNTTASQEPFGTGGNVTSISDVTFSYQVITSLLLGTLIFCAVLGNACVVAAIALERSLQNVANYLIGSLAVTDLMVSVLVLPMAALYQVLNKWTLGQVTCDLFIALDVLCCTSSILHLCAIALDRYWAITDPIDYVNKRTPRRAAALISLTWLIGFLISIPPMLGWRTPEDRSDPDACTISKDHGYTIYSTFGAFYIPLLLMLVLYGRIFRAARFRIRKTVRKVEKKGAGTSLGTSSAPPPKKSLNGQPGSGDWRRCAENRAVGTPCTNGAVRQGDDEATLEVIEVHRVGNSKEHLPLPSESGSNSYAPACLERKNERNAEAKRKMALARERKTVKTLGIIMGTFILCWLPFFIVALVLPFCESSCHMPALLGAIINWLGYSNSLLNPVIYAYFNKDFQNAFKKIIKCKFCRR
Put plainly: Binding affinity to 5-HT1A in Sprague-Dawley rat hippocampus after 30 mins by autoradiography. It is filed as tissue-based.

Series [14] concerns the target T1, 5-hydroxytryptamine receptor 1A (Rattus norvegicus). Put plainly: Binding affinity to 5-HT1A in Sprague-Dawley rat hippocampus at 1 nM after 30 mins by autoradiography. In kind it is tissue-based. To be noted: tested as the 11C-labelled form.
The target is the same in series [15]. Put plainly: Binding affinity to 5-HT1A in Sprague-Dawley rat frontal cortex after 30 mins by autoradiography. It is filed as tissue-based.
Series [16] concerns the target 5-hydroxytryptamine receptor 7 (Rattus norvegicus, UniProt P32305). The series is described as follows: Binding affinity to 5-HT7 in rat brain. In kind it is tissue-based.
Series [17] concerns the target 5-hydroxytryptamine receptor 7 (Rattus norvegicus) (UniProt P32305). Put plainly: Binding affinity to 5-HT7 in Sprague-Dawley rat brain assessed as reduction in total radioactivity at 1 nM after 30 mins by autoradiography in presence of SB269970. To be noted: tested as the 11C-labelled form. In short, it runs like this:
as §4

For series [18] the target is unchanged. Put plainly: Binding affinity to 5-HT7 in Sprague-Dawley rat thalamus at 1 nM after 30 mins by autoradiography. As to conditions: tested as the 11C-labelled form. The method, boiled down: as §4
Series [19] shares this target. The series is described as follows: Binding affinity to 5-HT7 in Sprague-Dawley rat cerebellum at 1 nM after 30 mins by autoradiography. To be noted: tested as the 11C-labelled form. In short, it runs like this:
as §4

For series [20] the target is unchanged. The series is described as follows: Binding affinity to 5-HT7 in Sprague-Dawley rat straitum at 1 nM after 30 mins by autoradiography. To be noted: tested as the 11C-labelled form. In short, it runs like this: as §4
For series [21] the target is unchanged. The series is described as follows: Binding affinity to 5-HT7 in Sprague-Dawley rat brain assessed as reduction in total radioactivity at 1 nM after 30 mins by autoradiography in presence of unlabelled compound. As to conditions: tested as the 11C-labelled form. In short, it runs like this:
as §4

Series [22] concerns the target T1, 5-hydroxytryptamine receptor 1A (Rattus norvegicus). Put plainly: Binding affinity to 5-HT1A in Sprague-Dawley rat cerebral cortex at 1 nM after 30 mins by autoradiography. In kind it is tissue-based. As to conditions: tested as the 11C-labelled form.

Activity calls are given as the source filed them. No cut-off for these calls is given here.

5-hydroxytryptamine receptor 7 (Rattus norvegicus), sequence (P32305 whole entry): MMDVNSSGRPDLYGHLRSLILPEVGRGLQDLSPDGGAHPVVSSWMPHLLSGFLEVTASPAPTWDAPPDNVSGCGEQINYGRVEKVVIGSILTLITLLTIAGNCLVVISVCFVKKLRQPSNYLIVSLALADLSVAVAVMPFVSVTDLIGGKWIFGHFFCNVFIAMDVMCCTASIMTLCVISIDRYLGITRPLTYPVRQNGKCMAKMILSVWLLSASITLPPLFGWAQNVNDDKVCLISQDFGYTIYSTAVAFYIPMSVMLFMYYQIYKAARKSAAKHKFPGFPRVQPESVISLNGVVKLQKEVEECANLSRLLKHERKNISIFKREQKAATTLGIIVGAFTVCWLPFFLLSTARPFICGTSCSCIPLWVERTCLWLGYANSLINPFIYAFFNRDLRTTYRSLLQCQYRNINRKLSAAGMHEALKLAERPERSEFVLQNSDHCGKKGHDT
5-hydroxytryptamine receptor 7, sequence (P32305 whole entry): as above

Turning to `[11CH3]Oc1ccc(-c2ccccc2N2CCNCC2)cc1`, the remaining at 1 h in series [1] was 30%; in [6] it was 69%. The compound also registered a logD in [2] of 1.67. Moreover, the “fold change (FC)” value in series [3], in series [4], in series [8] and in series [11] was 2 each time. The remaining at 0.25 h in [5] turned out to be 51%; in [7] it was 91%. This compound registered an SUV in [9] of 1.2. Also, in series [10], the Drug uptake was 20%.

On to `COc1ccc(-c2ccccc2N2CCNCC2)cc1`, for which the result in [12], in series [18], in series [19] and in series [20] was Active. The Bmax in series [13] and in [15] was 5 nM in each case. Also, the outcome in [14], in series [17], in [21] and in series [22] was inactive. This compound yielded a Ki in [16] of 2.6 nM.

As a reminder, the logD is the decadic logarithm of the distribution of all forms, ionised or not, between an organic phase and buffer at a given pH. A word on the Ki: it is the equilibrium dissociation constant of an inhibitor or competing ligand from its target. Higher therefore signals a looser hold on the target.
